# TLR4-MyD88 BLA: blocks binding of human TLR4 to MyD88; O00206+Q99836; HeLa CL3-4 TLR4/MyD88 BLA complementation, FRET ratio; inhibition, % at 8.4 µM; 200,000 compounds, 0.18% hits; AID 861; in the data active means inhibition above about 25%
# Target sequence (O00206 whole entry, looked up): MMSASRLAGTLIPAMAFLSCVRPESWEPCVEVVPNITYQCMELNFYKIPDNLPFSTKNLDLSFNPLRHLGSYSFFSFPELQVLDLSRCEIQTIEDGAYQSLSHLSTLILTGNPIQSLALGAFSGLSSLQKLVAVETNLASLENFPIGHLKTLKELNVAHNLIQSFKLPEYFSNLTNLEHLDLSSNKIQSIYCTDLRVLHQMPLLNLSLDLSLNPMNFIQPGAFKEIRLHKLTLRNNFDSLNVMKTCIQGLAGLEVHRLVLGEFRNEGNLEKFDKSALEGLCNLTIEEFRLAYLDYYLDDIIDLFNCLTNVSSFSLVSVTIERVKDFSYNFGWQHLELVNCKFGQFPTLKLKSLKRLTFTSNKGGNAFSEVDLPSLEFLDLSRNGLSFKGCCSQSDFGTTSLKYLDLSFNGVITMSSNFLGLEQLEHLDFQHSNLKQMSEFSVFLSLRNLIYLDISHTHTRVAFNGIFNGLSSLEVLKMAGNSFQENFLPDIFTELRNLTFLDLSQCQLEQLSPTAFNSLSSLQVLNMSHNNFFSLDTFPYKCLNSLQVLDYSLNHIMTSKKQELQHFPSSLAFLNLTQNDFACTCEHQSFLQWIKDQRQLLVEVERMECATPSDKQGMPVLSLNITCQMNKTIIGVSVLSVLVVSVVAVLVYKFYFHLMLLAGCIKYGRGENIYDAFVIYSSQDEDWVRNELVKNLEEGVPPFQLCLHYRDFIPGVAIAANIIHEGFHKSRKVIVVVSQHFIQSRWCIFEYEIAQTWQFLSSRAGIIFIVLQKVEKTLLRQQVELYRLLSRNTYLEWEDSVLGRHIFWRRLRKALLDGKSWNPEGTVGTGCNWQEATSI
# Target sequence (Q99836 whole entry, looked up): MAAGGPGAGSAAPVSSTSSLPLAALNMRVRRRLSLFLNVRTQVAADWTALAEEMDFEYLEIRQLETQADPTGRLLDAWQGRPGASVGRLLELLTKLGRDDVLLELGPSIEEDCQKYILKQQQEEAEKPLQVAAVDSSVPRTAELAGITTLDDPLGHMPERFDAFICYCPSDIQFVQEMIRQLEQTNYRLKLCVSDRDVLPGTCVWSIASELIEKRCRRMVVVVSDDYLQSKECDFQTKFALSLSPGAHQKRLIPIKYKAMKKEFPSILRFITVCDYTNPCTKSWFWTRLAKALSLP
# NOD2 RIPK2 PPI: inhibitors of human NOD2-RIPK2 interaction; CHO BLA complementation NOD2-RIPK2, CCF4 ratio; inhibition, % at 4.98 µM; O43353; 360,000 compounds, 0.38% hits; in the data active means inhibition above about 21%
# MC4R ag barr: activates human MC4R beta-arrestin recruitment; P32245; U2OS MC4R beta-arrestin complementation, luminescence; percent of melanotan II response, DMSO zero; activation, % at 8.9 µM; 360,000 compounds, 0.98% hits;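 active means activation above a per-plate cutoff, the mean activation of sample wells on that plate plus 3 SD, cut at about 8% in these data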
# TLR9-MyD88 block: inhibitors of human TLR9-MyD88 binding; Q9NR96+Q99836; CHO BLA complementation TLR9-MyD88, CCF4 FRET ratio; inhibition, % at 4.98 µM; 340,000 compounds, 0.21% hits; AID 504734;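 active means inhibition above the mean over all tested compounds plus 3 SD, cut at about 21% in these data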
# MC4R antag cAMP: blocks human MC4R cAMP signaling; MC4R-expressing cells, MTII-stimulated cAMP, LANCE TR-FRET; inhibition, % at 6.5 µM; 360,000 compounds, 0.48% hits;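 active means inhibition above its plate's cutoff, the mean of tested wells on that plate plus 3 SD, cut at about 29% in these data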
#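 Assay system: human MC4R-expressing U2OS cells; reagent: Melanotan II stimulation of cells; dosing: 6.5 µM single dose; timing: compound 30 min, challenge 1 h, detection 1 h; signal: TR-FRET cAMP assay; replicates: one well per compound, no replicates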
# MC4R barr conf: human MC4R beta-arrestin agonism confirmation | shares compounds with MC4R ag barr | U2OS MC4R beta-arrestin recruitment, luminescence; scaled DMSO 0%, Melanotan II 100% | activation, % at 8.9 µM | 2,400 compounds, 31% hits;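 active means mean activation across replicates above the hit cutoff set in the earlier primary screen, cut at about 8% in these data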
# MOR DOR agonist: activates mu-delta opioid heterodimer, MC4R agonist counter-screen | 2,400 compounds, 5.8% hits | shares compounds with MC4R ag barr | activation, % at 9.2 µM | AID 602194 | U2OS PathHunter beta-arrestin, beta-gal luminescence; percent of deltorphin B response, DMSO zero;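 active means mean activation across replicates exceeds the hit threshold derived in the earlier primary screen, cut at about 18% in these data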
# Hits are given with their value; 0 = inactive; - = no result shown. Compounds with a hit are over-represented: about 1.8% of the library has one in this group of screens.
SMILES,TLR4-MyD88 BLA,NOD2 RIPK2 PPI,MC4R ag barr,TLR9-MyD88 block,MC4R antag cAMP,MC4R barr conf,MOR DOR agonist
CCC(=O)c1ccc(OCC(=O)OCC(=O)N2c3ccccc3CC2C)cc1 (centres undefined),-,0,0,0,0,-,-
CCOc1ccc2nc(NC(=O)c3cccc(-c4cc5ccccc5oc4=O)c3)sc2c1,0,0,23.9,0,0,13.3,0
N#CC1C(C#N)N2CCCN2C1c1ccc(Br)cc1 (centres undefined),-,0,0,0,0,-,-
Cc1nnn(-c2nonc2N)c1C(=O)N/N=C/c1ccccc1O,0,0,10,0,0,0,0
O=[N+]([O-])c1ccc(N2CCOCC2)cc1O,-,0,0,0,0,-,-
CCOC(=O)c1c(CSc2ccc(CC)cc2)oc2ccc(O)c(CN(C)C)c12,-,0,20,0,0,15,0
N#Cc1c(C(F)(F)F)cc(-c2cccs2)nc1SCc1ccc(Cl)nc1,0,0,16,0,0,0,0
Cc1ccsc1/C=N/NC(=O)c1nnn(-c2nonc2N)c1CSc1ccccc1,-,0,11,0,0,0,0
COc1ccc(NC(=O)COC(=O)c2c(NC(C)=O)sc(C)c2C)cc1,-,0,31.1,0,0,17.6,0
COc1ccc(NC(=S)N/N=C/c2cccn2Cc2ccc(F)cc2)cc1,0,0,10,0,0,0,0
O=C(O)CC(C(=O)Nc1ccc(F)cc1)C1CCCO1 (centres undefined),-,0,0,0,0,-,-
O=C(CN1CCOCC1)Nc1cccc(C(=O)Nc2cccc(C(F)(F)F)c2)c1,0,0,0,0,0,-,-
CCOC(=O)c1cc(-c2ccccc2)sc1NC(=O)COC(=O)c1cccc(S(N)(=O)=O)c1,0,0,16,0,0,19,22
CC(OC(=O)CCN=C1NS(=O)(=O)c2ccccc21)C(=O)Nc1ccc(F)cc1 (centres undefined),-,0,0,0,0,-,-
OC(CNCC1CCCO1)Cn1c2ccccc2c2ccccc21 (centres undefined),0,0,0,0,0,-,-
CN(C)S(=O)(=O)c1ccc(NC(=O)/C=C/c2ccccc2Cl)cc1,0,0,0,0,0,-,-
COc1ccc(C(=O)NCC(=O)NCC(=O)OCC(=O)c2ccc(Br)cc2)cc1,-,0,0,0,0,-,-
Cc1cc(C)c(OCC(=O)Nc2ccc(NC(=O)c3ccco3)cc2)c([N+](=O)[O-])c1,0,0,13,0,0,0,0
C[C@@H](C(=O)Nc1cccc(S(=O)(=O)N2CCOCC2)c1)N1C(=O)C2CC=CCC2C1=O (some centres undefined),0,0,0,0,0,-,-
CC(C)=CCC[C@](C)(OC1OC(COC2OCC(O)C(O)C2O)C(O)C(O)C1O)C1CC[C@]2(C)C1C(O)CC1[C@@]3(C)CCC(O[C@@H]4O[C@H](CO)C(O)C(O)C4O[C@@H]4OC(CO)C(O)C(O)C4O)C(C)(C)C3CC[C@]12C (some centres undefined),-,0,0,0,0,-,-
O=C(N/N=C/c1cccc(O)c1)c1ccc(COc2ccccc2Br)cc1,0,0,12.5,0,0,0,0
Cc1c(Cc2ccccc2)sc(NC(=O)Cc2ccccc2)c1C(N)=O,0,0,11,0,0,0,0
COc1cc(-c2cc(NC=O)c3ncc(-c4ccc(C(C)=O)cc4)n3c2)cc(OC)c1OC,-,0,25.9,-,0,18.5,0
CC1CCC2(CC1)NC(=O)N(CC(=O)Nc1ccc3c(c1)OCCO3)C2=O (centres undefined),0,0,0,0,0,-,-
O=C(OC1CCOC1=O)c1ccc(CO)cc1 (centres undefined),-,0,0,0,0,-,-
CSS(=O)(=O)c1cccc2cccnc12,-,0,0,-,0,-,-
COc1cc(NC(=O)c2cc3ccccc3o2)c(OC)cc1Cl,0,0,13,0,0,0,0
COc1ccc(-c2oc3ccc(-c4ccc5c(c4)OCO5)cc3c2C#CC2(O)CCCCC2)cc1,-,0,15,0,0,17,0
O=C(CS(=O)(=O)c1ccccc1)NCc1ccccc1,-,0,0,0,0,-,-
CC(C)CCC(C(=O)O)C(C)CC(=O)Nc1ccn(-c2ccccc2)n1 (centres undefined),-,0,0,0,0,-,-

# Screens as filed in PubChem.
